The source made the active and inactive calls. The rule behind the calls is not given here.
How the values were obtained:
Liver microsomes = experiment: Drug metabolism in rat liver microsomes; type: ADME, Microsome
Mus musculus [1] = experiment: Upregulation of medium chain acyl CoA dehydrogenase gene expression in C57BL/6J mouse muscles at 15 to 150 mg/kg, po; type: functional, organism-based; settings: Muscle tissue
L6 [2] = experiment: Activation of AMPK alpha1 D159A/alpha2 K45R mutant in rat L6 cells assessed as stimulation of glucose uptake after 15 mins; type: cell-based
Mus musculus [3] = experiment: Antidiabetic activity in diet-induced obese C57BL/6J mouse assessed as decrease in AUC at 50 to 150 mg/kg, po qd for 4 weeks by glucose tolerance test relative to control; type: functional; design: scale not given: the % may be the effect or the level left; settings: dose mg/kg 50-150
Mus musculus [4] = experiment: Upregulation of COX5B gene expression in C57BL/6J mouse muscles at 15 to 150 mg/kg, po; type: functional, organism-based; settings: Muscle tissue
Mus musculus [5] = experiment: Upregulation of PDK4 gene expression in C57BL/6J mouse muscles at 15 to 150 mg/kg, po; type: functional, organism-based; settings: Muscle tissue
Mus musculus [6] = experiment: Antidiabetic activity in diet-induced obese C57BL/6J mouse assessed as improved glucose tolerance at 50 to 150 mg/kg, po qd for 4 weeks by glucose tolerance test
[7] = target: T1, Inhibitor of nuclear factor kappa-B kinase subunit beta (Homo sapiens) (UniProt O14920); experiment: Activity at IKKbeta (unknown origin)
T1 sequence (whole entry): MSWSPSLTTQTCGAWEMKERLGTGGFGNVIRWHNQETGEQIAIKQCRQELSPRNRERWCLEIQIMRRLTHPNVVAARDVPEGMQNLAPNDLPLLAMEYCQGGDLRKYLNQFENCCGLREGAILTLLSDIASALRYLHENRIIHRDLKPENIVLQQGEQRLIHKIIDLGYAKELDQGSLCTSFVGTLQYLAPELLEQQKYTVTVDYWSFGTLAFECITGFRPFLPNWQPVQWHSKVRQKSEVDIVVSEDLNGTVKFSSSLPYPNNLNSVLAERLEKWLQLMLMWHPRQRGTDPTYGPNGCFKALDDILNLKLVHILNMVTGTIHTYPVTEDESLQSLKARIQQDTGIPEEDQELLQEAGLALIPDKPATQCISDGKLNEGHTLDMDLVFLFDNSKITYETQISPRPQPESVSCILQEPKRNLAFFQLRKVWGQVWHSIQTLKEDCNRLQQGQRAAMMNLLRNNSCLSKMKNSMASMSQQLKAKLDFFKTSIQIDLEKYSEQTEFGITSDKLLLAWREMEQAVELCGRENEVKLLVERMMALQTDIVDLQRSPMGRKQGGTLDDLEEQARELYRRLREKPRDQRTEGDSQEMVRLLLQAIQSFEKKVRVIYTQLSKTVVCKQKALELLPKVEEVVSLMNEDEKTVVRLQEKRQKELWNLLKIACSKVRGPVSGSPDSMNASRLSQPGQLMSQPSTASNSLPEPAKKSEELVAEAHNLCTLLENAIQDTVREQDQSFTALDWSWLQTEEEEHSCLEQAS

[8] = AUC (0 to 24 hrs) in Wistar rat at 2 mg/kg, iv by LC-MS/MS analysis; type: ADME, organism-based; design: time < 24 hr, dose 2 mg/kg, route intravenous; settings: plasma
Mus musculus [9] = experiment: Upregulation of UCP2 gene expression in C57BL/6J mouse muscles at 15 to 150 mg/kg, po; type: functional, organism-based; settings: Muscle tissue
Mus musculus [10] = experiment: Upregulation of PGC1alpha gene expression in C57BL/6J mouse muscles at 15 to 150 mg/kg, po; type: functional, organism-based; settings: Muscle tissue
Mus musculus [11] = experiment: Upregulation of CPT2 gene expression in C57BL/6J mouse muscles at 15 to 150 mg/kg, po; type: functional, organism-based; settings: Muscle tissue
Cytochrome P450 3A4 = Cytochrome P450 3A4 (Homo sapiens, UniProt P08684); experiment: Inhibition of CYP3A4 (unknown origin); type: ADME
Mus musculus [12] = experiment: Upregulation of CPT1 gene expression in C57BL/6J mouse muscles at 15 to 150 mg/kg, po; type: functional, organism-based; settings: Muscle tissue
[13] = target: Glycogen synthase kinase-3 beta (Homo sapiens) (UniProt P49841); experiment: Activity at GSK3beta (unknown origin)
[14] = Terminal half life in Wistar rat at 2 mg/kg, iv by LC-MS/MS analysis; type: ADME, organism-based; design: dose 2 mg/kg, route intravenous; settings: in vivo, read-out: beta t1/2 (converted)
[15] = target: Maternal embryonic leucine zipper kinase (Homo sapiens) (UniProt Q14680); experiment: Activity at MELK (unknown origin)
Cytochrome P450 2D6 = Cytochrome P450 2D6 (Homo sapiens, UniProt P10635); experiment: Inhibition of CYP2D6 (unknown origin); type: ADME
[16] = AUC (0 to infinity) in Wistar rat at 2 mg/kg, iv by LC-MS/MS analysis; type: ADME, organism-based; design: time infinity, dose 2 mg/kg, route intravenous; settings: plasma
[17] = Oral bioavailability in Wistar rat at 10 mg/kg by LC-MS/MS analysis; type: ADME, organism-based; settings: in vivo
[18] = Half life in Wistar rat at 10 mg/kg, po by LC-MS/MS analysis; type: ADME, organism-based; design: dose 10 mg/kg, route oral; settings: in vivo
Mus musculus [19] = experiment: Antidiabetic activity in diet-induced obese C57BL/6J mouse assessed as reduction in plasma triglyceride at 15 mg/kg, po qd for 4 weeks (reference value: 0.62 +/- 0.02 mM); type: functional
Mus musculus [20] = experiment: Antidiabetic activity in diet-induced obese C57BL/6J mouse assessed as reduction in plasma triglyceride at 150 mg/kg, po qd for 4 weeks (reference value: 0.62 +/- 0.02 mM); type: functional
AMPK alpha2/beta1/gamma1 = AMPK alpha2/beta1/gamma1 (Homo sapiens, UniProt P54619+P54646+Q9Y478); experiment: Activation of recombinant AMPK alpha2beta1gamma1 (unknown origin) after 2 hrs by scintillation proximity assay; type: protein-complex assay
How it was run: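 Activation of bacterially expressed AMPK α2β1γ1 was measured by scintillation proximity assay. Efficacy is expressed relative to AMP.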

[21] = target: Voltage-gated inwardly rectifying potassium channel KCNH2 (Homo sapiens, UniProt Q12809); experiment: Inhibition of human ERG
[22] = target: AMPK alpha2/beta1/gamma1 (Homo sapiens) (UniProt P54646+P54619+Q9Y478); experiment: Activation of recombinant AMPK alpha2beta1gamma1 (unknown origin) at 20 ug/mL after 2 hrs by scintillation proximity assay relative to AMP; type: protein-complex assay
L6 [23] = experiment: Activation of AMPK in rat L6 cells assessed as stimulation of glucose uptake after 15 mins; type: cell-based

Chain of Maternal embryonic leucine zipper kinase (Homo sapiens) (Q14680 whole entry, looked up): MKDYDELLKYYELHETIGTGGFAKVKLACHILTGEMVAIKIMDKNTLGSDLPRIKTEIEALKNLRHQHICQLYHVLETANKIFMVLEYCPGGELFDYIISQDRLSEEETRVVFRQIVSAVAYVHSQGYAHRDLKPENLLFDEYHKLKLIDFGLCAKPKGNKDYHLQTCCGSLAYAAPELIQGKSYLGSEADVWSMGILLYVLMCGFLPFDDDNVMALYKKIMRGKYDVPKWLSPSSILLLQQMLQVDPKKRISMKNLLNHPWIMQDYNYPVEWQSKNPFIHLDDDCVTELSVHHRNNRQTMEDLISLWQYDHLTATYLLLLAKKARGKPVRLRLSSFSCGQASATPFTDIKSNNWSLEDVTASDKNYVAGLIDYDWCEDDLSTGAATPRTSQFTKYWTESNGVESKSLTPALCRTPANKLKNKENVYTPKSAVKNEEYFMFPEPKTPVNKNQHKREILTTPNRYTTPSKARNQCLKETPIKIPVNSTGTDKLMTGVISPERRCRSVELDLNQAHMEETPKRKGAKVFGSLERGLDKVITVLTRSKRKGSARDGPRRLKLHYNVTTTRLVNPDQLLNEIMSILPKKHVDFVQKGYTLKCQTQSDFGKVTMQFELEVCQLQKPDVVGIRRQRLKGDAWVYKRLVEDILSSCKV
Chain of AMPK alpha2/beta1/gamma1 (P54646 whole entry): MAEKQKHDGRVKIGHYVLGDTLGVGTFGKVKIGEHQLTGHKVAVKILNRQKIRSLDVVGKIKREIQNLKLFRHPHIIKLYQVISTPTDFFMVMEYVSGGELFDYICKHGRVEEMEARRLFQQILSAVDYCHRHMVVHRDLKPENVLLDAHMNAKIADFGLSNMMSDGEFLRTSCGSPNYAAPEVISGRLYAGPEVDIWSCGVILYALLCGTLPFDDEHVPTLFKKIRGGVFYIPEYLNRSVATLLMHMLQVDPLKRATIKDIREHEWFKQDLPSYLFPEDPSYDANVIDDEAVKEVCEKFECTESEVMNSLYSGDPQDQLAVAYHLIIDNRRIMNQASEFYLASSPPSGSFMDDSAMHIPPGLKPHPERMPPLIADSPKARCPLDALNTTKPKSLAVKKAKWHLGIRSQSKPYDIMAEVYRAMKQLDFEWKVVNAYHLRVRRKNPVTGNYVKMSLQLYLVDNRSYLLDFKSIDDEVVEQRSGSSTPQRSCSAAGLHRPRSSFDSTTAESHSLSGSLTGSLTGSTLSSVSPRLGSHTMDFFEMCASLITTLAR
Chain of AMPK alpha2/beta1/gamma1 (P54619 whole entry): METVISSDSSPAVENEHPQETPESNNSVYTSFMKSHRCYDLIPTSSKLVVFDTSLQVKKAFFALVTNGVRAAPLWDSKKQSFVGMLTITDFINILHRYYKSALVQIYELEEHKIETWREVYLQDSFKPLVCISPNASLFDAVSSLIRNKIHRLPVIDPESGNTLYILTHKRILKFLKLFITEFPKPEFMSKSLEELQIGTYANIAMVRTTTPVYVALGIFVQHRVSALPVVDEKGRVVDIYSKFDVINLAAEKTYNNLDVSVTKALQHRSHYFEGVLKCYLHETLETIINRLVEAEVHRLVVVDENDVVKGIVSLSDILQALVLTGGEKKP
Chain of AMPK alpha2/beta1/gamma1 (Q9Y478 whole entry): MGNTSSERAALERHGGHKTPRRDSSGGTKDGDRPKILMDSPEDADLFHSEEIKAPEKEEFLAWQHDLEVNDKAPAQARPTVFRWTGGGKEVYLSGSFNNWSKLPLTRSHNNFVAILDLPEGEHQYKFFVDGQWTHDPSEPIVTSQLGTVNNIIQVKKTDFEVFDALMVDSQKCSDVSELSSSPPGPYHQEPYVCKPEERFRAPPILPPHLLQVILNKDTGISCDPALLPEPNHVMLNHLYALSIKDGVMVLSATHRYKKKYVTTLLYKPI
Chain of Cytochrome P450 2D6 (P10635 whole entry): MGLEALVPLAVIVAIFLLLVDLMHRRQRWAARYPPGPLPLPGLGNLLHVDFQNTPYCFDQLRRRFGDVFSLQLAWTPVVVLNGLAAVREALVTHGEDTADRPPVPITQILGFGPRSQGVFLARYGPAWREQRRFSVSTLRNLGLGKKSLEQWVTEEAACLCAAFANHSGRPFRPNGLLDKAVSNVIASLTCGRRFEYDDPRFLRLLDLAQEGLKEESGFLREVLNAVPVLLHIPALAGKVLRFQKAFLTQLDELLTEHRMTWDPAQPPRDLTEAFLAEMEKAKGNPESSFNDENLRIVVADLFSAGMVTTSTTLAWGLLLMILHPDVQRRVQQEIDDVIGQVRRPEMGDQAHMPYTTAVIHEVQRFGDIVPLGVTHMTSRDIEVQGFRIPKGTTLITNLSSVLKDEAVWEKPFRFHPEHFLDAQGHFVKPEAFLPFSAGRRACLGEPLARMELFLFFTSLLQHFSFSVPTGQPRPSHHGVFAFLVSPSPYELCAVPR
Chain of Voltage-gated inwardly rectifying potassium channel KCNH2 (Q12809 whole entry): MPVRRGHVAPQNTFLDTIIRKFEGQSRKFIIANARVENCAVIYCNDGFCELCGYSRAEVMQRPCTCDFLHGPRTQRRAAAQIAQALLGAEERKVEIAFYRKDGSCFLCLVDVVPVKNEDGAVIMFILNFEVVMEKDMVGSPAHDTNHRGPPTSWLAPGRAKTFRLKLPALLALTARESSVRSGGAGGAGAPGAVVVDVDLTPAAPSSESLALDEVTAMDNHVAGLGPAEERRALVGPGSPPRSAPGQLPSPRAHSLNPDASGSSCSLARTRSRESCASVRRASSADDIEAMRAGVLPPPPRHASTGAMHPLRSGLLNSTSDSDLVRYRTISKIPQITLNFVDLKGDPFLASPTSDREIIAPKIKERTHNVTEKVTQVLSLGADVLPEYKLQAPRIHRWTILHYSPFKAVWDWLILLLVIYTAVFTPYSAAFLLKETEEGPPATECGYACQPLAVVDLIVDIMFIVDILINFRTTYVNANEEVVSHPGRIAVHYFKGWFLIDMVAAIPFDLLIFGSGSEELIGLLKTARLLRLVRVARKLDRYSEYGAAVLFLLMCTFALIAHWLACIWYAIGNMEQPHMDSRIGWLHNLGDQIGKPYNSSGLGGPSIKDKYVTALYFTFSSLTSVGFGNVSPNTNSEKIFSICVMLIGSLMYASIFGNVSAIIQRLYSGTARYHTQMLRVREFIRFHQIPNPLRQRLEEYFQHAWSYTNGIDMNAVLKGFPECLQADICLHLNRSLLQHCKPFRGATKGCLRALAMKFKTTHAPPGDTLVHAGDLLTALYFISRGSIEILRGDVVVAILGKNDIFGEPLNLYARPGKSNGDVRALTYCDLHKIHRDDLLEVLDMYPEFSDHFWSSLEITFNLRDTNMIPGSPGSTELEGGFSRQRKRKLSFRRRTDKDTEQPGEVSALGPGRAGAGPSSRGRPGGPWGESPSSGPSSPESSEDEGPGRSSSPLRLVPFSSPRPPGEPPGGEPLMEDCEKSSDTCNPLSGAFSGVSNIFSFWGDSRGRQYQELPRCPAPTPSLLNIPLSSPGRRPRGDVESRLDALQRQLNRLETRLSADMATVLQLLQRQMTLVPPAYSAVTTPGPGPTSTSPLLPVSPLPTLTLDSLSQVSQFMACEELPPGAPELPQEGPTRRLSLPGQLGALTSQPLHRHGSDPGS
Chain of Glycogen synthase kinase-3 beta (Homo sapiens) (P49841 whole entry, looked up): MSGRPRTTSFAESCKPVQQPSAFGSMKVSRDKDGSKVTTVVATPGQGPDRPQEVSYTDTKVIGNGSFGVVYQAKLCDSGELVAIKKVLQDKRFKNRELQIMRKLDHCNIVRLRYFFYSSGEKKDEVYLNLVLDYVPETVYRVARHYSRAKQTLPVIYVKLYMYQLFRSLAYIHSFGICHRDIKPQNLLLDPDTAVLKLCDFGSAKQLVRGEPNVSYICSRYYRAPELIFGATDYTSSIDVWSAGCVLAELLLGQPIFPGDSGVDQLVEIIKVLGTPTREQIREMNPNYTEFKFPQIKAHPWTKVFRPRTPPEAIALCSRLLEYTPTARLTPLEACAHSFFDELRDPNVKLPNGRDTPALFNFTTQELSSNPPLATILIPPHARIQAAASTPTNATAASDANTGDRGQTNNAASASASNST
Chain of Cytochrome P450 3A4 (P08684 whole entry): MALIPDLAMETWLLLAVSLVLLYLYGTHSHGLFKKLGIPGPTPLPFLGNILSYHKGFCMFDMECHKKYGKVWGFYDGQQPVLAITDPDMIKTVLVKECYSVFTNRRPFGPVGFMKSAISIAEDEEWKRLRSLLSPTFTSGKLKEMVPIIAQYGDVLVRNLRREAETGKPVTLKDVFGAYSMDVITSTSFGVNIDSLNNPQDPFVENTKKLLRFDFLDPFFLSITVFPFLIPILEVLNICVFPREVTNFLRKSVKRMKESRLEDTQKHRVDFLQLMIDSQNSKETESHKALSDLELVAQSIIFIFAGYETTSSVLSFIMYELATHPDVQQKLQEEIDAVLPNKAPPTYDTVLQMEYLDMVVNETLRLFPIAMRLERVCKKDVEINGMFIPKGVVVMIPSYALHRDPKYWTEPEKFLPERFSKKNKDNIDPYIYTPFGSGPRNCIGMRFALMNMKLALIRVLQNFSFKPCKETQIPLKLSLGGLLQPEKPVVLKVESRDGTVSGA
Chain of AMPK alpha2/beta1/gamma1 (Homo sapiens) (P54619 whole entry partner): as the sequence (P54619 whole entry) above
Chain of AMPK alpha2/beta1/gamma1 (Homo sapiens) (P54646 whole entry): as the sequence (P54646 whole entry) above
Chain of AMPK alpha2/beta1/gamma1 (Homo sapiens) (Q9Y478 2-270 partner limits assumed): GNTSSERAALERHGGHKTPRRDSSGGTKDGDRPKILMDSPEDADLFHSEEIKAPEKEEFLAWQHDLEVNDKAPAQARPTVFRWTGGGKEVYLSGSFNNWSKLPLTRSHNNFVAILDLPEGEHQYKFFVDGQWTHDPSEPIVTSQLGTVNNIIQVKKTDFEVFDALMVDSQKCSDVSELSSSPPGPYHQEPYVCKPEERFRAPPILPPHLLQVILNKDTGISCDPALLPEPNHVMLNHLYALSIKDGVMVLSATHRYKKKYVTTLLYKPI

Drug metabolism (Liver microsomes): Not Active
Activity [7]: inactive
AUC(0-t) at 24 h [8]: 17300 ng·h/mL
inhibition (INH) (Cytochrome P450 3A4): Not Active
Activity [13]: inactive
half-life [14]: 3.94 h
Activity [15]: inactive
inhibition (INH) (Cytochrome P450 2D6): Not Active
AUC(0-inf) [16]: 17500 ng·h/mL
bioavailability [17]: 33.7%
half-life [18]: 4 h
EC50 (AMPK alpha2/beta1/gamma1): 1200 nM
Efficacy [22]: 110%
SMILES: O=C(O)c1cccc(CN2C(=O)/C(=C(\c3ccccc3)c3ccc(Cl)cc3)c3ccccc32)c1
Activity (Mus musculus [1]): Active
Activity (L6 [2]): inactive
Activity (Mus musculus [3]): 30%
Activity (Mus musculus [4]): Active
Activity (Mus musculus [5]): Active
Activity (Mus musculus [6]): Active
Activity (Mus musculus [9]): Active
Activity (Mus musculus [10]): Active
Activity (Mus musculus [11]): Active
Activity (Mus musculus [12]): Active
Activity (Mus musculus [19]): 0.52 mM
Activity (Mus musculus [20]): 0.54 mM
IC50 [21]: > 20000 nM
Activity (L6 [23]): Dose-dependent effect

— ChEMBL document CHEMBL2384909, “Development of Novel Alkene Oxindole Derivatives As Orally Efficacious AMP-Activated Protein Kinase Activators” (ACS Med Chem Lett, 2013)
